The subject of test [1] is Salmonidae. Kind of test: Binding affinity to salmon testes duplex DNA assessed as transition temperature. In short, it runs like this:
(§1)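 Thermal melting. Salmon testes duplex DNA at 15 μM base pairs, with macrocyclic ligand at 15 μM. Telomeric d[T2G3(T2AG3)3A] at 4 μM strand, with macrocyclic ligand at 20 μM. Buffer was 10 mM EPPS pH 7.5, with KCl added to 50 mM total K+. Transition temperature was taken for DNA with and without ligand.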

The species named for test [2] is Homo sapiens. Put plainly: Effect on thermal stability of G-quadruplex human telomeric DNA sequence d[T2G3(T2AG3)3A] assessed as transition temperature. In short, it runs like this:
as §1

The species named for test [3] is Homo sapiens. Put plainly: Binding affinity to […] human telomeric DNA sequence d[T2G3(T2AG3)3A] assessed as transition temperature. In short, it runs like this: as §1
Test [4] deals with Salmonidae. Put plainly: Effect on thermal stability of salmon testes duplex DNA assessed as transition temperature. In short, it runs like this: as §1
The test system of the next test is P388. Kind of test: Cytotoxicity against mouse P388 cells by MTT assay. Type of test: functional, cell-based. (Tetrazolium dyes change colour on reduction, which living cells bring about.)
Test [5] in a line: Cytotoxicity against human RPMI8402 cells by MTT assay. Type of test: functional, cell-based. To be noted: RPMI 8402.
Test [6] is described as follows: Cytotoxicity against human KB3-1 cells by MTT assay. Type of test: functional, cell-based. To be noted: KB 3-1.
Test [7] in a line: Cytotoxicity against human KBV1 cells by MTT assay. The conditions noted are these: KB-V1. Type of test: functional, cell-based.
A short description of test [8]: Cytotoxicity against human KBH5.0 cells by MTT assay. To be noted: KBH5.0 cell. The class given is functional, cell-based.

Active and inactive are the calls of the source. The calls are words filed in the database; no cut-off is given here.

One may read the IC50 as the midpoint of a concentration-inhibition curve. Higher therefore signals lower potency. With `CC(C)[C@@H]1NC(=O)c2coc(n2)-c2coc(n2)-c2coc(n2)[C@H](C(C)C)NC(=O)c2coc(n2)-c2coc(n2)-c2coc1n2` [HEXAOXAZOLE DIVALINE], the outcome with Salmonidae [1] and in the test with Salmonidae [4] was inactive. The result in the test filed under Homo sapiens [2] and in the test listed under Homo sapiens [3] was Active. In addition, the IC50 in the test with P388 came to 500 nM; in test [5], 410 nM; in [6], 300 nM; in test [7] it was 8000 nM; in test [8] it was 500 nM.
As for `CC(C)[C@@H]1NC(=O)c2coc(n2)-c2coc(n2)-c2coc(n2)C/C=C/c2coc(n2)-c2coc(n2)-c2coc1n2`, the result in the test with Salmonidae [1] and with Salmonidae [4] was inactive. Besides, the outcome in the test listed under Homo sapiens [2] and in the test listed under Homo sapiens [3] was Active. Further, the IC50 came out at 45 nM in the test on P388; 25 nM in test [5]; 38 nM in test [6]; 3300 nM in [7]; 43 nM in test [8].

These data come from ChEMBL document CHEMBL1157428, “Ring-closing metathesis for the synthesis of a highly G-quadruplex selective macrocyclic hexaoxazole having enhanced cytotoxic potency” (Bioorg Med Chem Lett, 2008).
